# Reference: ChEMBL document CHEMBL4024801, “Synthesis and Structure-Activity Relationship (SAR) Studies of Novel Pyrazolopyridine Derivatives as Inhibitors of Enterovirus Replication” (J Med Chem, 2018)
# pEC50: −log10 of the molar value.
# Assays:
# Enterovirus A71 = assay: Antiviral activity against Enterovirus A71 infected in monkey LLC-MK2 cells assessed as protection against virus-induced cytopathic effect after 3 to 4 days by crystal violet staining-based spectrophotometric method; assay type: functional, cell-based; conditions: Enterovirus A
# Summary of the method: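 EV-A71 was tested in LLC-MK2 cells grown in DMEM with 10% FBS, penicillin, streptomycin and glutamine, at a low MOI preset to give full CPE in 3–4 days. Compound was dissolved in DMSO and diluted 2-fold, in triplicate. Cells were fixed with formaldehyde when control CPE was maximal, then stained with crystal violet and read at OD590. EC50 came from a 7-point four-parameter or sigmoidal fit.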
# [1] = Selectivity index, ratio of CC50 for human HeLa-RW cells to EC50 for Coxsackievirus B3; assay type: toxicity; conditions: read-out: Ratio CC50/EC50
# Summary of the method: (§1)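 HeLa-RW cells in DMEM with 10% FBS were used for both arms. For EC50, cells were infected with CVB3-H3 at a low MOI giving full CPE in 3–4 days and exposed to 2-fold compound dilutions, in triplicate, with a 7-point fit. For CC50, uninfected cells got 2-fold dilutions for the same period. Both arms were fixed, crystal violet-stained and read at OD590.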
# LLC-MK2 = assay: Cytotoxicity against monkey LLC-MK2 cells after 3 to 4 days by crystal violet staining-based spectrophotometric method; assay type: cell-based, Macaca mulatta; conditions: rhesus monkey
# Summary of the method: (§2)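 Uninfected cells (HeLa-RW or LLC-MK2, in DMEM with penicillin, streptomycin, glutamine and 10% FBS) were exposed to serial 2-fold compound dilutions for the same period as the CPE assay. They were then fixed with formaldehyde, stained with crystal violet and read by OD590 spectrophotometry to derive CC50. Values are means ± s.d. of 3 experiments, or the average of triplicates in one.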
# Coxsackievirus B3 = assay: Antiviral activity against Coxsackievirus B3 infected in human HeLa-RW cells assessed as protection against virus-induced cytopathic effect after 3 to 4 days by crystal violet staining-based spectrophotometric method; assay type: functional, cell-based; conditions: Enterovirus B
# Summary of the method: (§3)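 HeLa-RW cells grown in DMEM with penicillin, streptomycin, glutamine and 10% FBS. They were infected at a low MOI pre-set to give full CPE in 3-4 days. Compound in DMSO was added as serial 2-fold dilutions (7 points), each in triplicate. When control CPE was maximal, cells were fixed with 4% formaldehyde, stained with 0.25% crystal violet and read at OD590. EC50 came from a four-parameter or sigmoidal fit.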
# [2] = Selectivity index, ratio of CC50 for human HeLa-RW cells to EC50 for Poliovirus 3; assay type: toxicity; conditions: read-out: Ratio CC50/EC50
# Summary of the method: (§4)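 HeLa-RW cells grown in DMEM with penicillin, streptomycin, glutamine and 10% FBS were infected at a low MOI chosen to give full CPE in 3-4 days. Serial 2-fold compound dilutions from DMSO stocks were tested in triplicate. When control CPE was maximal, cells were formaldehyde-fixed, crystal violet-stained and read at OD590. EC50 came from a 7-point curve. CC50 used uninfected cells over the same period.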
# Poliovirus 3 = assay: Antiviral activity against Poliovirus 3 infected in human HeLa-RW cells assessed as protection against virus-induced cytopathic effect after 3 to 4 days by crystal violet staining-based spectrophotometric method; assay type: functional, cell-based; conditions: Enterovirus C; summary of the method: as §3
# [3] = Selectivity index, ratio of CC50 for monkey LLC-MK2 cells to EC50 for Enterovirus A71; assay type: toxicity; conditions: read-out: Ratio CC50/EC50
# Summary of the method: as §1, with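 “LLC-MK2” for “HeLa-RW”, “EV-A71” for “CVB3-H3”, “triplicate.” for “triplicate, with a 7-point fit.”, “formaldehyde-fixed,” for “fixed,”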
# [4] = Selectivity index, ratio of CC50 for human HeLa-RW cells to EC50 for Poliovirus 1; assay type: toxicity; conditions: read-out: Ratio CC50/EC50; summary of the method: as §4
# Poliovirus 1 = assay: Antiviral activity against Poliovirus 1 infected in human HeLa-RW cells assessed as protection against virus-induced cytopathic effect after 3 to 4 days by crystal violet staining-based spectrophotometric method; assay type: functional, cell-based; conditions: Enterovirus C; summary of the method: as §3
# [5] = Cytotoxicity against human HeLa-RW cells after 3 to 4 days by crystal violet staining-based spectrophotometric method; assay type: cell-based; conditions: hela-rw; summary of the method: as §2
smiles,measurement,setting,value
CC(C)n1ncc2c(C(=O)Nc3cc(S(N)(=O)=O)ccc3F)cc(-c3cccs3)nc21,pEC50,Enterovirus A71,6.30
same,selectivity ratio,[1],25.7
same,CC50,LLC-MK2,25 µM
same,pEC50,Coxsackievirus B3,6.15
same,selectivity ratio,[2],2.9
same,pEC50,Poliovirus 3,5.20
same,selectivity ratio,[3],50
same,selectivity ratio,[4],2.9
same,pEC50,Poliovirus 1,5.20
same,CC50,[5],18 µM
CC(C)n1ncc2c(C(=O)Nc3cc(C(N)=O)ccc3F)cc(-c3cccs3)nc21,pEC50,Enterovirus A71,6.30
same,selectivity ratio,[1],23.5
same,CC50,LLC-MK2,25 µM
same,pEC50,Coxsackievirus B3,6.10
same,selectivity ratio,[2],3.8
same,pEC50,Poliovirus 3,5.30
same,selectivity ratio,[3],50
same,selectivity ratio,[4],3.8
same,pEC50,Poliovirus 1,5.30
same,CC50,[5],18.8 µM
CC(C)n1ncc2c(C(=O)N3CCc4cc(F)ccc43)cc(-c3cccs3)nc21,pEC50,Enterovirus A71,5.89
same,selectivity ratio,[1],9.9
same,CC50,LLC-MK2,> 200 µM
same,pEC50,Coxsackievirus B3,5.72
same,selectivity ratio,[2],1.9
same,pEC50,Poliovirus 3,5.00
same,selectivity ratio,[3],> 153
same,selectivity ratio,[4],1.9
same,pEC50,Poliovirus 1,5.00
same,CC50,[5],18.8 µM
